Screening results: PubChem BioAssay, The Scripps Research Institute Molecular Screening Center
TAAR1 antagonist = antagonists of human TAAR1 | inhibition, % at 3 µM | Q96RJ0 | CHO RD-HGA16 TAAR1, Fluo-8 calcium fluorescence, antagonist | hit rate 1.5% among 360,000 | AID 624466;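 active = inhibition above a per-plate cutoff, the mean inhibition of test compounds on that plate plus 3 SD, cut at about 49% in these data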;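 note: 0% = DMSO plus EC80 beta-PEA response and 100% = DMSO alone without agonist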
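test system = CHO RD-HGA16 cells bearing hTAAR1 | replication = singlicate | controls = DMSO-only wells and EC80 β-PEA-stimulated wells | reagent = EC80 β-phenethylamine stimulus | read-out basis = percent inhibition of PEA-evoked calcium signal, max/basal emission ratio | schedule = seeding 17-24 h prior, 75-min 37 °C, 30-min RT dye loading | signal = kinetic Fluo-8 calcium fluorescence measurement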
GPR7 antagonist = human neuropeptides B/W receptor 1 antagonism; hit rate 1.1% among 290,000; AID 1861; inhibition, % at 4.4 µM; GPR7-expressing cells, fluorescence antagonist assay; P48145; in the data active = inhibition above about 16%, passing the limit was not always enough;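 note: cells stimulated with the agonist NPW; 0% = agonist with vehicle and 100% = vehicle without agonist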
OX1R antag-1 = blocks the human orexin 1 receptor; O43613; CHO/OX1R cells, Fluo-8 calcium fluorescence, orexin A; inhibition, % at 5 µM; hit rate 0.43% among 330,000;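 active = inhibition above its plate's threshold, mean inhibition of all tested compounds on the plate plus 3 SD, cut at about 37% in these data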;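 note: 0% = orexin A challenge wells and 100% = SB-334867-A antagonist wells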
Target sequence (O43613 whole entry, looked up): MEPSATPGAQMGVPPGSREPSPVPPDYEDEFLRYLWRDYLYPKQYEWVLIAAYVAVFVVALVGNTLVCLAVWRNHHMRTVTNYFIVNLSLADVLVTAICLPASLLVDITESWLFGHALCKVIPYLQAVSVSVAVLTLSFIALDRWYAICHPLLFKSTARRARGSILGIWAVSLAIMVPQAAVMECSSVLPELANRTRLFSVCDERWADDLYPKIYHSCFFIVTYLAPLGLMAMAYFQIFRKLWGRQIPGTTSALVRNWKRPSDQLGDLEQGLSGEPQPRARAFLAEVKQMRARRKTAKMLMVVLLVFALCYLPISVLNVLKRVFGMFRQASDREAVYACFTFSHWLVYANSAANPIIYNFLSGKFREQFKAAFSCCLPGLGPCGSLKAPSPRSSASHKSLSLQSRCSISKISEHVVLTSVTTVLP
OX1R antag-2 = blocks the human orexin 1 receptor; OX1R-expressing cells, FRET antagonist read-out; inhibition, % at 6.6 µM; hit rate 1.8% among 330,000; O43613; in the data active = inhibition mostly above about 38%, no sharp cut-off; inactive = mostly below about 40%;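 note: 0% = agonist challenge alone and 100% = reference antagonist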
TAAR1 agonist = agonists of human TAAR1. hit rate 0.99% among 360,000. Q96RJ0. AID 624467. activation, % at 3 µM. CHO RD-HGA16 TAAR1, Fluo-8 calcium fluorescence; vehicle wells 0%, saturating PEA agonist 100%;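 active = activation above the mean activation of all test compounds in the run plus 3 SD, cut at about 38% in these data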
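Test system: RD-HGA16 (CHO) cells co-expressing Gα16 and hTAAR1 | Doses: Single dose, 3 µM | Schedule: 17-24 h seeding, 75 min 37 °C dye, 30 min RT | Evaluation: % activation from peak over basal fluorescence ratio, DMSO-to-PEA scaled | Technique: Kinetic Fluo-8 calcium fluorescence | Benchmarks: Low control DMSO, high control PEA (EC100)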
CHO parental Ca = signal in parental CHO cells, OX1R antagonist counter-screen; parental CHO-K1, ATP-induced calcium, Fluo-8 fluorescence; hit rate 0.63% among 330,000; inhibition, % at 5.6 µM; AID 463079;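 active = inhibition above that plate's mean sample inhibition plus 3 SD, cut at about 26% in these data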;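 note: 0% = ATP-challenged DMSO wells and 100% = DMSO wells without ATP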
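Assay system: untransfected parental CHO cell line. Also added: ATP agonist challenge. Dosing: one dose, 5.6 µM nominal. Measured by: Fluo-8 fluorescence. Read-out: % inhibition. Benchmarks: ATP wells versus no-ATP DMSO wells. Repeats: no replicates.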
Numbers without * were called inactive; . = not tested or not shown. In the library only some 4.6% were active in any assay of this set; here they are far more common.

SMILES | TAAR1 antagonist | GPR7 antagonist | OX1R antag-1 | OX1R antag-2 | TAAR1 agonist | CHO parental Ca
COc1ccc(CCNC(=O)COc2ccc(S(=O)(=O)N3CCOCC3)cc2)cc1OC | 17 | -10 | 15 | 49* | 1 | -7
COC(=O)C1=C(C)N(Cc2ccccc2)C(=NCC(C)C)N[C@H]1c1cccc(F)c1 | 40 | . | 29 | 4 | 44* | 5
CSc1ccc(CN2CCC2(C)C(=O)NCc2cccs2)cc1 (configuration not stated) | -11 | . | . | . | -1 | .
COc1ccccc1NC(=O)Nc1nc(CC(=O)Nc2cccc(F)c2)cs1 | 47 | . | -16 | 34 | 9 | -15
COc1ccc(C(=O)Nc2cccc([N+](=O)[O-])c2)cc1Br | 7 | 6 | -1 | 25 | 19 | 9
Cc1ccc(C(=O)N2CCN(c3ccccn3)CC2)cc1Cl | 19 | 7 | -27 | 6 | 3 | -10
O=C(NCc1ccc(F)cc1)C1CCCN(S(=O)(=O)c2cccc3nsnc23)C1 (configuration not stated) | 8 | -3 | -20 | 35 | 9 | 6
CCN(CC)C(=O)c1oc2ccc(S(=O)(=O)N3CC(C)CC(C)C3)cc2c1C (configuration not stated) | -1 | 4 | 33 | 60 | 6 | 41*
Cc1ccnc(NC(=O)c2cccc(NC(=O)c3ccc(Cl)c(Cl)c3)c2)c1 | 54* | . | . | . | 14 | .
COc1ccc(/C=N/NC(=O)Cc2n[nH]c(=O)[nH]c2=O)cc1 | -13 | -7 | -6 | 18 | 8 | -5
Brc1ccc(-c2nnc(Cc3ccccc3)o2)cc1 | -16 | 2 | -21 | 7 | 5 | -2
Cc1ccc([C@H]2C[C@@H](O)[C@H](n3cc(C4CC4)nn3)CN2Cc2cccs2)cc1 | -30 | . | . | . | 3 | .
O=c1c2cc(F)ccc2sn1-c1ccccc1 | 57* | . | 46 | 29 | 60* | 72*
Clc1cccc(Cl)c1/C=C/c1nc2ccccc2[nH]1 | . | -14 | -20 | 50* | . | -26
O=C(NCCCN1CCOCC1)C(=O)N/N=C/c1cccc2ccccc12 | -31 | -6 | 0 | 49* | 1 | -31
COc1ccc(CCNC(=O)CSc2nnc(-c3ccccc3)c3ccccc23)cc1OC | -16 | -3 | -14 | 73* | -3 | -27
COc1cc(OC)cc(-c2cc(N)n(S(=O)(=O)c3cccc4nsnc34)n2)c1 | -5 | 9 | 16 | 49* | 4 | 4
CCCC/C(C)=N/NC(=O)CN(c1ccc(Br)cc1)S(=O)(=O)c1ccccc1 | 7 | -12 | -35 | -1 | -3 | -35
O=C(CN(Cc1cccs1)S(=O)(=O)c1ccc(S(=O)(=O)NC2CCCCC2)cc1)Nc1ccccc1 | 27 | 4 | -9 | 21 | 17 | -3
COC(=O)[C@]12C[C@H](CC(=O)NCCC(C)C)C(=O)N(CCC3=CCCCC3)C1=C[C@H](COCc1ccccc1)O[C@@H]2C | -16 | . | . | . | 0 | .
Cc1cc(=O)oc(C)c1C(=O)NCC1COc2ccccc2O1 (configuration not stated) | -11 | -3 | 1 | 2 | 40* | -9
Cc1cccc(-c2ncc(CN3CCN(CCC(C)C)C(CCO)C3)cn2)c1 (configuration not stated) | -12 | 19* | -30 | 17 | 7 | -13
CCCN(CCC)CC(O)Cn1c2ccccc2c2ccccc21 (configuration not stated) | -12 | 13 | -28 | 24 | 4 | -8
Oc1ccc2ccccc2c1-c1sc(Nc2ccccc2)n[n+]1-c1ccc(F)cc1 | 6 | -10 | -21 | 5 | 14 | -17
O=C(CCc1nc(-c2cccs2)no1)Nc1cnc2ccccc2c1 | -15 | -2 | 0 | 18 | 42* | -7
CON(c1nc(N(C)C)nc(N(C)C)n1)S(=O)(=O)c1ccccc1Cl | -1 | -7 | 1 | 31* | -2 | -6
O=C(Nc1cc(Sc2ccccn2)cc([N+](=O)[O-])c1)c1ccc([N+](=O)[O-])cc1 | 24 | -7 | 44* | 22 | 15 | 41*
O=C(Nc1cc(F)ccc1F)C1CCCN1S(=O)(=O)c1cccc2nsnc12 (configuration not stated) | -13 | -12 | -12 | 70* | 3 | -17
CCc1ccccc1NC(=O)CNC(=O)c1cc(C2CC2)nc2c1cnn2C(C)C | 10 | . | 9 | 38* | 2 | -17
